Results gathered from unrelated publications.
Compare with care: the assays were run in different laboratories.
Target: Serine/threonine-protein kinase MARK2 (MARK2, Homo sapiens, UniProt Q7KZI7)

SMILES	test	test system	setting	measurement	value
O=C(N[C@H]1CCCCC/C=C\C2C[C@@]2(C(=O)O)NC(=O)[C@@H]2C[C@@H](Oc3ccncc3)CN2C1=O)OC1CCCC1 (stereo partly drawn)	binding, competition with immobilised ligand	–	1 µM	remaining binding	81%
O=C(NCCCNc1nc(Nc2cccc(CN3CCOCC3)c2)ncc1C1CC1)C1CCC1	enzyme activity, inhibitor, radiometric	–	1 µM	remaining activity	4%
CC(=O)N1CCC(c2ccc(C(=O)NC3=NCCN3)cc2C(F)(F)F)CC1	cell-free assay, competition with immobilised ligand	–	1 µM	remaining binding	100%
Cc1nn(CC(F)(F)F)cc1Nc1nccc(NCCCNC(=O)C2CCC2)n1	enzyme activity, inhibitor, radiometric	–	1 µM	remaining activity	103%
Cc1cc(NC(=O)c2cccc3cc(-c4cccc5[nH]nc(N)c45)ccc23)ccc1F	enzyme activity, inhibitor	–	0.1 µM	activity vs control	94%
O=C(Nc1cnc(Oc2ccc(F)cc2)nc1)N1CCc2ncccc2[C@@H]1c1ccc(F)cc1	cell-free assay, competition with immobilised ligand	–	1 µM	remaining binding	90%
Nc1ncnc2occ(-c3ccc(NC(=O)Nc4cc(C(F)(F)F)ccc4F)cc3)c12	cell-free assay, inhibitor	–	20 µM	remaining signal	22%
CNC(=O)c1cc(Oc2ccc(NC(=O)Nc3ccc(Cl)c(C(F)(F)F)c3)cc2)ccn1	enzyme activity, inhibitor	–	10 µM	inhibition	26%
CCN1CCN(Cc2ccc(NC(=O)c3ccc(C)c(Oc4ccnc5[nH]ccc45)c3)cc2C(F)(F)F)CC1	target engagement in cells, inhibitor, chemoproteomics	Huh-7	1 µM	inhibition	-10.4%
O=C(Nc1cccnn1)N1CC(C/C=C/c2cncc(Oc3ccc(C(F)(F)F)cn3)n2)C1	cell-free assay, competition with immobilised ligand	–	1 µM	remaining binding	80%
COc1cc2ncnc(Nc3ccc(Oc4ccccc4)cc3C)c2cc1OC	enzyme activity, inhibitor	–	1 µM	inhibition	7%
c1cc(CN2CCOCC2)cc(Nc2nccc(NCCc3cnc[nH]3)n2)c1	enzyme activity, inhibitor, radiometric	–	1 µM	remaining activity	93%
C[C@@H]1CCN(C(=O)CC#N)C[C@@H]1N(C)c1ncnc2[nH]ccc12	cell-free assay, inhibitor	–	0.5 µM	remaining signal	91.8%
CN(C)C1CCN(CC#Cc2nn(C3CCCC3)c3nc(NCc4ccccc4)ncc23)C1 (stereo not drawn)	enzyme activity, inhibitor, FRET	–	1 µM	inhibition	3%
CO[C@H]1CC[C@H](CNc2ccc(S(=O)(=O)NC(=O)c3ccc(N4CCN(CC5=C(c6ccc(Cl)cc6)CC(C)(C)CC5)CC4)cc3Oc3cnc4[nH]ccc4c3)cc2[N+](=O)[O-])CC1	cell-free assay, competition with immobilised ligand	–	1 µM	remaining binding	100%
FC(F)c1nc2ccccc2n1-c1nc(N2CCOCC2)nc(N2CCOCC2)n1	enzyme activity, inhibitor	–	10 µM	remaining activity	87%
Cc1c(NC(=O)c2cc(C(N)=O)nc3cc(F)ccc23)c(C(F)(F)F)nn1Cc1ccc(C#N)cc1	cell-free assay, competition with immobilised ligand	–	1 µM	remaining binding	97%
O=C1NC(=O)c2cc(Nc3ccc(F)cc3)c(Nc3ccc(F)cc3)cc21	cell-free assay	–	0.5 µM	remaining signal	98.2%
O=C(Nc1cccc(Nc2ncc(Br)c(NCCc3cnc[nH]3)n2)c1)N1CCCC1	enzyme activity, inhibitor, radiometric	–	1 µM	remaining activity	5%
CCCCNc1ncc2c(-c3ccc(F)cc3)nn(C[C@H]3CC[C@H](N)CC3)c2n1	target engagement in cells, inhibitor, chemoproteomics	–	20 mM	inhibition	18%
CN1CCN(c2cnc3c(C4CCN(C(=O)c5ccc(OC(F)(F)F)cc5N)CC4)ncnc3c2)CC1	cell-free assay, competition with immobilised ligand	–	1 µM	remaining binding	100%
CC/C(=N\NC(=O)NCc1cccc(O)c1)c1ccc(O)c(C)c1O	enzyme activity, inhibitor	–	0.1 µM	inhibition	-5.8%
O=C(NCCCNc1nc(Nc2cccc(NC(=O)N3CCCC3)c2)ncc1I)c1cccs1	enzyme activity, inhibitor, radiometric	–	1 µM	remaining activity	3%
Cc1noc([C@H]2C[C@@H](c3ccc(C(F)(F)F)cc3)CN(C(=O)N3CCS(=O)(=O)C3)C2)n1	cell-free assay, competition with immobilised ligand	–	1 µM	remaining binding	100%
O=C(NCCCNc1ccnc(Nc2cccc(NC(=O)N3CCCC3)c2)n1)C1CCC1	enzyme activity, inhibitor, radiometric	–	1 µM	remaining activity	82%
FC(F)(F)Oc1cccc(-c2cnc3ccc(-c4ccncc4)nn23)c1	enzyme activity, inhibitor, radiometric	–	1 µM	activity vs control	106%
Cc1nn(CC(F)(F)F)cc1Nc1ncc(C2CC2)c(NCCCNC(=O)C2CCC2)n1	enzyme activity, inhibitor, radiometric	–	1 µM	remaining activity	93%
CN1CC(Oc2cnc(C#N)cc2-c2ccn3nc(NC(=O)C4CC4)cc3c2)C1	enzyme activity, inhibitor	–	1 µM	inhibition	-1%
NS(=O)(=O)c1ccc(CNc2nc(Nc3cccc(CN4CCOCC4)c3)ncc2C2CC2)cc1	enzyme activity, inhibitor, radiometric	–	1 µM	remaining activity	98%
Cc1ccc(Nc2nccc(N(C)c3ccc4c(C)n(C)nc4c3)n2)cc1S(N)(=O)=O	enzyme activity, inhibitor	–	0.3 µM	inhibition	27%
